According to ChEMBL document CHEMBL1140227, “Histone deacetylase inhibitors through click chemistry” (J Med Chem, 2008):

Legend:
Assay type in all cases: functional
[1] = test system: MDA-MB-468; assay: Growth inhibition of human MDA-MB-468 cells at 10 uM relative to control; conditions: values are per cent of control
Summary of the method: (§1)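 Single-dose preliminary screen in the NCI human cancer cell line panel, run by the NIH. Percent inhibition of cell line growth was calculated by comparison with untreated samples.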

[2] = Growth inhibition of human Hs 578T cells at 10 uM relative to control; conditions: values are per cent of control; summary of the method: as §1
[3] = test system: KM12; assay: Growth inhibition of human KM12 cells at 10 uM relative to control; conditions: values are per cent of control; summary of the method: as §1
[4] = test system: UACC-62; assay: Growth inhibition of human UACC62 cells at 10 uM relative to control; conditions: values are per cent of control
Summary of the method: (§2)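 Single-dose NCI human tumour cell line screen, run by the NIH. Percent inhibition of cell line growth was calculated by comparison with untreated samples.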

[5] = test system: Malme-3M; assay: Growth inhibition of human MALME-3M cells at 10 uM relative to control; conditions: values are per cent of control; summary of the method: as §1
[6] = test system: SK-OV-3; assay: Growth inhibition of human SKOV3 cells at 10 uM relative to control; conditions: values are per cent of control; summary of the method: as §1
[7] = test system: UO-31; assay: Growth inhibition of human UO31 cells at 10 uM relative to control; conditions: values are per cent of control; summary of the method: as §2
[8] = test system: COLO 205; assay: Growth inhibition of human COLO205 cells at 10 uM relative to control; conditions: values are per cent of control; summary of the method: as §1
[9] = test system: SK-MEL-5; assay: Growth inhibition of human SK-MEL-5 cells at 10 uM relative to control; conditions: values are per cent of control; summary of the method: as §1
[10] = test system: NCI/ADR-RES; assay: Growth inhibition of human NCI/ADR-RES cells at 10 uM relative to control; conditions: values are per cent of control; summary of the method: as §1
[11] = test system: OVCAR-5; assay: Growth inhibition of human OVCAR5 cells at 10 uM relative to control; conditions: values are per cent of control; summary of the method: as §1
[12] = test system: NCI-H322M; assay: Growth inhibition of human NCI-H322M cells at 10 uM relative to control; conditions: values are per cent of control; summary of the method: as §1
[13] = test system: SNB-75; assay: Growth inhibition of human SNB75 cells at 10 uM relative to control; conditions: values are per cent of control; summary of the method: as §2
[14] = test system: A549; assay: Growth inhibition of human A549 cells at 10 uM relative to control; conditions: values are per cent of control; summary of the method: as §1
[15] = test system: IGROV-1; assay: Growth inhibition of human IGROV1 cells at 10 uM relative to control; conditions: values are per cent of control; summary of the method: as §1
[16] = test system: MDA-MB-231; assay: Growth inhibition of human MDA-MB-231 cells at 10 uM relative to control; conditions: values are per cent of control; summary of the method: as §1
[17] = test system: SW-620; assay: Growth inhibition of human SW620 cells at 10 uM relative to control; conditions: values are per cent of control; summary of the method: as §2
[18] = test system: K562; assay: Growth inhibition of human K562 cells at 10 uM relative to control; conditions: values are per cent of control; summary of the method: as §1
[19] = test system: HOP-62; assay: Growth inhibition of human HOP62 cells at 10 uM relative to control; conditions: values are per cent of control; summary of the method: as §1
[20] = test system: ACHN; assay: Growth inhibition of human ACHN cells at 10 uM relative to control; conditions: values are per cent of control; summary of the method: as §1
[21] = test system: NCI-H23; assay: Growth inhibition of human NCI-H23 cells at 10 uM relative to control; conditions: values are per cent of control; summary of the method: as §1
[22] = test system: DU-145; assay: Growth inhibition of human DU145 cells at 10 uM relative to control; conditions: values are per cent of control; summary of the method: as §1
[23] = test system: M14; assay: Growth inhibition of human M14 cells at 10 uM relative to control; conditions: values are per cent of control; summary of the method: as §1
[24] = test system: SK-MEL-2; assay: Growth inhibition of human SK-MEL-2 cells at 10 uM relative to control; conditions: values are per cent of control; summary of the method: as §1
[25] = test system: SNB-19; assay: Growth inhibition of human SNB19 cells at 10 uM relative to control; conditions: values are per cent of control; summary of the method: as §1
[26] = test system: TK-10; assay: Growth inhibition of human TK10 cells at 10 uM relative to control; conditions: values are per cent of control; summary of the method: as §2
[27] = test system: OVCAR-4; assay: Growth inhibition of human OVCAR4 cells at 10 uM relative to control; conditions: values are per cent of control; summary of the method: as §1
[28] = test system: OVCAR-3; assay: Growth inhibition of human OVCAR-3 cells at 10 uM relative to control; conditions: values are per cent of control; summary of the method: as §1
[29] = test system: OVCAR-8; assay: Growth inhibition of human OVCAR8 cells at 10 uM relative to control; conditions: values are per cent of control; summary of the method: as §1
[30] = test system: NCI-H460; assay: Growth inhibition of human NCI-H460 cells at 10 uM relative to control; conditions: values are per cent of control; summary of the method: as §1
[31] = test system: UACC-257; assay: Growth inhibition of human UACC257 cells at 10 uM relative to control; conditions: values are per cent of control; summary of the method: as §2
[32] = test system: BT-549; assay: Growth inhibition of human BT549 cells at 10 uM relative to control; conditions: values are per cent of control; summary of the method: as §1
[33] = test system: SF-268; assay: Growth inhibition of human SF268 cells at 10 uM relative to control; conditions: values are per cent of control; summary of the method: as §1
[34] = test system: NCI-H522; assay: Growth inhibition of human NCI-H522 cells at 10 uM relative to control; conditions: values are per cent of control; summary of the method: as §1
[35] = test system: SF-539; assay: Growth inhibition of human SF539 cells at 10 uM relative to control; conditions: values are per cent of control; summary of the method: as §1
[36] = test system: PC-3; assay: Growth inhibition of human PC3 cells at 10 uM relative to control; conditions: values are per cent of control; summary of the method: as §1
[37] = test system: SN12C; assay: Growth inhibition of human SN12C cells at 10 uM relative to control; conditions: values are per cent of control; summary of the method: as §1
[38] = test system: CCRF-CEM; assay: Growth inhibition of human CCRF-CEM cells at 10 uM relative to control; conditions: values are per cent of control; summary of the method: as §1
[39] = test system: A498; assay: Growth inhibition of human A498 cells at 10 uM relative to control; conditions: values are per cent of control; summary of the method: as §1
[40] = test system: SF-295; assay: Growth inhibition of human SF295 cells at 10 uM relative to control; conditions: values are per cent of control; summary of the method: as §1
[41] = cells; conditions: Homo sapiens, Cancer cell lines
[42] = test system: EKVX; assay: Growth inhibition of human EKVX cells at 10 uM relative to control; conditions: values are per cent of control; summary of the method: as §1
[43] = test system: T47D; assay: Growth inhibition of human T47D cells at 10 uM relative to control; conditions: values are per cent of control; summary of the method: as §2
[44] = test system: 786-0; assay: Growth inhibition of human 786-0 cells at 10 uM relative to control; conditions: values are per cent of control; summary of the method: as §1
[45] = test system: HT-29; assay: Growth inhibition of human HT-29 cells at 10 uM relative to control; conditions: values are per cent of control; summary of the method: as §1
[46] = test system: HL-60(TB); assay: Growth inhibition of human HL-60(TB) cells at 10 uM relative to control; conditions: read-out: INH
Summary of the method: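 Single-dose cell line screen run by the NCI (NIH) in its human cancer cell line panel, which includes the leukemia line HL-60(TB). Percent growth inhibition was calculated by comparison with untreated samples.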

[47] = Growth inhibition of human RPMI8266 cells at 10 uM relative to control; conditions: values are per cent of control; summary of the method: as §1
[48] = test system: MCF7; assay: Growth inhibition of human MCF7 cells at 10 uM relative to control; conditions: values are per cent of control; summary of the method: as §1
[49] = test system: U-251; assay: Growth inhibition of human U251 cells at 10 uM relative to control; conditions: values are per cent of control; summary of the method: as §2
[50] = test system: MOLT-4; assay: Growth inhibition of human MOLT4 cells at 10 uM relative to control; conditions: values are per cent of control; summary of the method: as §1
[51] = test system: HCT-15; assay: Growth inhibition of human HCT15 cells at 10 uM relative to control; conditions: values are per cent of control; summary of the method: as §1
[52] = test system: MDA-MB-435; assay: Growth inhibition of human MDA-MB-435 cells at 10 uM relative to control; conditions: values are per cent of control; summary of the method: as §1
[53] = test system: HCT-116; assay: Growth inhibition of human HCT116 cells at 10 uM relative to control; conditions: values are per cent of control; summary of the method: as §1
[54] = test system: HCC 2998; assay: Growth inhibition of human HCC2998 cells at 10 uM relative to control; conditions: values are per cent of control; summary of the method: as §1
[55] = test system: NCI-H226; assay: Growth inhibition of human NCI-H226 cells at 10 uM relative to control; conditions: values are per cent of control; summary of the method: as §1

O=C(Cn1cc(C(=O)NO)nn1)c1ccccc1
growth, % of control at 10 µM [1]: 110%
growth, % of control at 10 µM [2]: 90%
growth, % of control at 10 µM [3]: 108%
growth, % of control at 10 µM [4]: 93.3%
growth, % of control at 10 µM [5]: 107%
growth, % of control at 10 µM [6]: 109%
growth, % of control at 10 µM [7]: 84.7%
growth, % of control at 10 µM [8]: 123%
growth, % of control at 10 µM [9]: 111%
growth, % of control at 10 µM [10]: 91.3%
growth, % of control at 10 µM [11]: 84.1%
growth, % of control at 10 µM [12]: 95.9%
growth, % of control at 10 µM [13]: 117%
growth, % of control at 10 µM [14]: 103%
growth, % of control at 10 µM [15]: 100%
growth, % of control at 10 µM [16]: 101%
growth, % of control at 10 µM [17]: 94.8%
growth, % of control at 10 µM [18]: 85.1%
growth, % of control at 10 µM [19]: 118%
growth, % of control at 10 µM [20]: 99.2%
growth, % of control at 10 µM [21]: 110%
growth, % of control at 10 µM [22]: 135%
growth, % of control at 10 µM [23]: 94.1%
growth, % of control at 10 µM [24]: -26.8%
growth, % of control at 10 µM [25]: 95.9%
growth, % of control at 10 µM [26]: 113%
growth, % of control at 10 µM [27]: 112%
growth, % of control at 10 µM [28]: 146%
growth, % of control at 10 µM [29]: 96.2%
growth, % of control at 10 µM [30]: 120%
growth, % of control at 10 µM [31]: 112%
growth, % of control at 10 µM [32]: 108%
growth, % of control at 10 µM [33]: 104%
growth, % of control at 10 µM [34]: 99.2%
growth, % of control at 10 µM [35]: 118%
growth, % of control at 10 µM [36]: 82.1%
growth, % of control at 10 µM [37]: 97.7%
growth, % of control at 10 µM [38]: 92.1%
growth, % of control at 10 µM [39]: 67.6%
growth, % of control at 10 µM [40]: 126%
inhibition at 10 µM [41]: > 95%
growth, % of control at 10 µM [42]: 108%
growth, % of control at 10 µM [43]: 102%
growth, % of control at 10 µM [44]: 105%
growth, % of control at 10 µM [45]: 115%
growth, % of control at 10 µM [46]: 136%
growth, % of control at 10 µM [47]: 79.8%
growth, % of control at 10 µM [48]: 112%
growth, % of control at 10 µM [49]: 96.9%
growth, % of control at 10 µM [50]: 110%
growth, % of control at 10 µM [51]: 108%
growth, % of control at 10 µM [52]: 106%
growth, % of control at 10 µM [53]: 97.3%
growth, % of control at 10 µM [54]: 107%
growth, % of control at 10 µM [55]: 87.6%
